“And” between values parts separate entries of the source, which are not always exact repeats. Equal entries are not always repeated. Where two headings read alike, the source gives them in different places.
Key:
MCF-7 cells = experiment: Cell viability assay; type: cell-based, human; conditions: read-out: MCF-7 IC50
human ERα LBD = biological target: T1, human ERα LBD (Homo sapiens, UniProt P03372); experiment: Competitive fluorescence polarization binding assay, ERα; conditions: for RBA ERα: IC50 estradiol/IC50 compound × 100, estradiol = 100%; for α/β ratio: ratio of RBA ERα to RBA ERβ
T1 sequence (P03372 311-547 limits assumed): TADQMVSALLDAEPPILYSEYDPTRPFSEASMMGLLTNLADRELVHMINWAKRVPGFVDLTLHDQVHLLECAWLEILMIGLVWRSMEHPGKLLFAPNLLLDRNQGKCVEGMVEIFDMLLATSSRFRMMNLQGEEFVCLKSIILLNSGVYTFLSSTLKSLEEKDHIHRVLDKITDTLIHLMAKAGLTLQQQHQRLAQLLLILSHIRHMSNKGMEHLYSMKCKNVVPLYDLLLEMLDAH

T-47D^Y537S cells = experiment: Cell viability assay; type: cell-based, human; conditions: 72 h, read-out: T-47D^Y537S IC50
T-47D^D538G cells = experiment: Cell viability assay; type: cell-based, human; conditions: 72 h, read-out: T-47D^D538G IC50
T-47D cells = experiment: Cell viability assay; type: cell-based, human; conditions: 72 h, read-out: T-47D IC50
ERα = biological target: T2, ERα (Homo sapiens, UniProt P03372); experiment: Immunoblot analysis of ERα degradation in MCF-7 cells; type: cell-based; conditions: MCF-7 cells, 1 or 5 μmol/L
T2 sequence (P03372 1-595): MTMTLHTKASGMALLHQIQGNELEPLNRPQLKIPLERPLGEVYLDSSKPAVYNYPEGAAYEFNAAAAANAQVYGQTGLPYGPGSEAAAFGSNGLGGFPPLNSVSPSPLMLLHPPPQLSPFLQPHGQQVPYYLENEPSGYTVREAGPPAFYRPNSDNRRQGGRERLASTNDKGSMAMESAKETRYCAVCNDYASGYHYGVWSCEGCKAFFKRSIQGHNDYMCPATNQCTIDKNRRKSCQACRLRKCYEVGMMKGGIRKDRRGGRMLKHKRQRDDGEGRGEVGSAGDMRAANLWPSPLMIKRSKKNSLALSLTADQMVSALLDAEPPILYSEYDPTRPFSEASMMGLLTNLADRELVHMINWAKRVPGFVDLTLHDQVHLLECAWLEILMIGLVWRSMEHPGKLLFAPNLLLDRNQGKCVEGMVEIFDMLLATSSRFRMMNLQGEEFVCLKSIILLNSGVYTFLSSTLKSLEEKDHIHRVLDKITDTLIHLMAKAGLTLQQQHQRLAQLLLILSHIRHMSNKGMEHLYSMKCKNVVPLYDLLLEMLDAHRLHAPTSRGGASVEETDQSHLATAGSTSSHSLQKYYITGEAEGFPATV

human ERβ LBD = human ERβ LBD (Homo sapiens, UniProt Q92731); experiment: Competitive fluorescence polarization binding assay, ERβ; conditions: for RBA ERβ: IC50 estradiol/IC50 compound × 100, estradiol = 100%
Chain of human ERβ LBD (Q92731 264-498 limits assumed): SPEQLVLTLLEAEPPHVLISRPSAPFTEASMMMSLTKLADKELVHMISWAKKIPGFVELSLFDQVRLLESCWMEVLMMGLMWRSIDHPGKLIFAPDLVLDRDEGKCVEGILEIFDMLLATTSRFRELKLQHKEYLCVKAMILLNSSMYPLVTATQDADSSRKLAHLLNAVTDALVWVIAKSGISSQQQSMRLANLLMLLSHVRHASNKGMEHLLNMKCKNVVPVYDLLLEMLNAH

LCC-2 cells = experiment: Cell viability assay on tamoxifen-resistant LCC-2 cells; type: cell-based; conditions: Homo sapiens, LCC2, read-out: LCC-2 IC50
ERβ = ERβ (Homo sapiens, UniProt Q92731); experiment: ER transcriptional activity; type: cell-based; conditions: with 10 nmol/L 17β-estradiol
Chain of ERβ (Q92731 whole entry): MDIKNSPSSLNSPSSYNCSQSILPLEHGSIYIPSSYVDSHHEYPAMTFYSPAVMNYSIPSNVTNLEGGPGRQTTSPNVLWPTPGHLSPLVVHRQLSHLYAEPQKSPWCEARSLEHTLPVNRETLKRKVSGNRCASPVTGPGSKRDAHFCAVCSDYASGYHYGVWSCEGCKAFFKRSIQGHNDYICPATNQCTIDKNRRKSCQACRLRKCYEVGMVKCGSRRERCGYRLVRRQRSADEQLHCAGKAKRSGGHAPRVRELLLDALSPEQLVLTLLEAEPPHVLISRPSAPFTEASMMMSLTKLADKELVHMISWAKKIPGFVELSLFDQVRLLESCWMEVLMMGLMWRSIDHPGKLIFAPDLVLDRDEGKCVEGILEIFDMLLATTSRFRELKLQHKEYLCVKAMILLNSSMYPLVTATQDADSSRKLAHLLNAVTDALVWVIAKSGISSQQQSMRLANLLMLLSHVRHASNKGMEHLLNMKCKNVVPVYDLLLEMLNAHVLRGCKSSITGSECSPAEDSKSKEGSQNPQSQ

MCF-7 tumor xenograft = MCF-7 tumor xenograft model in BALB/c nude mice; type: in vivo; conditions: 4 mg/kg ip every other day, Day 32
Method in brief: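 Female BALB/c nude mice (15–18 g, 5 weeks old) received 1 × 10⁷ MCF-7 cells in 100 μL PBS into the right axillary mammary fat pad. Tumour volume (W² × L × 0.5) and body weight were measured every 2 days. Mice were sacrificed on Day 33. Tumours were assessed by IHC (Ki-67, ERα) and ERα Western blot.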

Compound	IC50 (MCF-7 cells; Homo sapiens, MCF7, 72 h)	Ki (human ERα LBD)	RBA ERα (human ERα LBD)	α/β ratio (human ERα LBD)	IC50 (T-47D^Y537S cells; Homo sapiens)	IC50 (T-47D^D538G cells; Homo sapiens)	IC50 (T-47D cells; Homo sapiens, T47D)	ERα degradation (immunoblot) (ERα)	Ki (human ERβ LBD)	RBA ERβ (human ERβ LBD)	IC50 (MCF-7 cells; cell viability, 72 h)	Ki (human ERα LBD; read-out: Ki ERα)	IC50 (T-47D^Y537S cells; cell viability)	IC50 (T-47D^D538G cells; cell viability)	IC50 (T-47D cells; cell viability)	Ki (human ERβ LBD; read-out: Ki ERβ)	IC50 (LCC-2 cells)	Antagonist mode ERβ Eff (%E2) (ERβ)	TGI (tumor growth inhibition) (MCF-7 tumor xenograft)
CC(C)CC(=O)Nc1ccc(C2=C(c3ccc(O)cc3)[C@H]3O[C@@H]2CC3S(=O)(=O)N(CC(F)(F)F)c2ccc(O)cc2)cc1 (mixture of isomers) [Compound 29k, N-(4-((1R,4R)-3-(4-Hydroxyphenyl)-5-(N-(4-hydroxyphenyl)-N-(2,2,2-trifluoroethyl)sulfamoyl)-7-oxabicyclo[2.2.1]hept-2-en-2-yl)phenyl)-3-methylbutanamide]	1060 ± 190 nM	1.15 nM	2.41 ± 0.21%	1.66	> 31000 nM	> 31000 nM	> 31000 nM	impaired degradation ability	4.6 nM	1.45 ± 0.12%	–	–	–	–	–	–	–	–	–
CC(C)=CC(=O)Nc1ccc(C2=C(c3ccc(O)cc3)C3CC(S(=O)(=O)N(CC(F)(F)F)c4ccc(O)cc4)C2O3)cc1 (centres unmarked) [29c′]	–	–	15.12% and 15.12 ± 0.31%	7.37	–	–	–	impaired degradation ability	–	2.05 ± 0.45%	950 ± 110 nM	0.18 nM	4050 ± 270 nM	5000 ± 360 nM	5520 ± 270 nM	3.25 nM	–	–	–
CC/C(=C(\c1ccc(O)cc1)c1ccc(OCCN(C)C)cc1)c1ccccc1 [Compound 4-OHT, 4-hydroxytamoxifen, reference compound]	670 ± 80 nM	–	–	–	8900 ± 280 nM	9130 ± 600 nM	1950 ± 200 nM	–	–	–	–	–	–	–	–	–	22200 ± 1930 nM	11 ± 3 %E2	–
CC(C)=CC(=O)Nc1ccc(C2=C(c3ccc(O)cc3)C3CC(S(=O)(=O)N(CC(F)(F)F)c4ccc(C)cc4)C2O3)cc1 (centres unmarked) [Compound 29d, N-(4-(3-(4-Hydroxyphenyl)-6-(N-(p-tolyl)-N-(2,2,2-trifluoroethyl)sulfamoyl)-7-oxabicyclo[2.2.1]hept-2-en-2-yl)phenyl)-3-methylbut-2-enamide]	750 ± 210 nM	0.43 nM	6.49 ± 0.21%	4.74	> 31000 nM	> 31000 nM	8330 ± 220 nM	–	4.87 nM	1.37 ± 0.11%	–	–	–	–	–	–	–	–	–
CC(C)=CC(=O)Nc1ccc(C2=C(c3ccc(O)cc3)C3CC(S(=O)(=O)N(CC(F)(F)F)c4ccccc4)C2O3)cc1 (centres unmarked) [Compound 29e, N-(4-(3-(4-Hydroxyphenyl)-6-(N-phenyl-N-(2,2,2-trifluoroethyl)sulfamoyl)-7-oxabicyclo[2.2.1]hept-2-en-2-yl)phenyl)-3-methylbut-2-enamide]	660 ± 120 nM	0.29 nM	9.50 ± 0.09%	33.9	1790 ± 170 nM	5180 ± 310 nM	5100 ± 320 nM	–	23.8 nM	0.28 ± 0.05%	–	–	–	–	–	–	–	–	–
CC(C)=CC(=O)Nc1ccc(C2=C(c3ccc(O)cc3)C3OC2CC3S(=O)(=O)N(CC(F)(F)F)c2ccc(F)cc2)cc1 (centres unmarked) [Compound 29g, N-(4-(5-(N-(4-Fluorophenyl)-N-(2,2,2-trifluoroethyl)sulfamoyl)-3-(4-hydroxyphenyl)-7-oxabicyclo[2.2.1]hept-2-en-2-yl)phenyl)-3-methylbut-2-enamide]	640 ± 100 nM	0.37 nM	7.52 ± 0.29%	7.37	> 31000 nM	7820 ± 470 nM	5280 ± 230 nM	–	6.54 nM	1.02 ± 0.13%	–	–	–	–	–	–	–	–	–
CC(C)=CC(=O)Nc1ccc(C2=C(c3ccc(O)cc3)C3OC2CC3S(=O)(=O)N(CC(F)(F)F)c2cccc(O)c2)cc1 (centres unmarked) [Compound 29h, N-(4-(3-(4-Hydroxyphenyl)-5-(N-(3-hydroxyphenyl)-N-(2,2,2-trifluoroethyl)sulfamoyl)-7-oxabicyclo[2.2.1]hept-2-en-2-yl)phenyl)-3-methylbut-2-enamide]	980 ± 350 nM	0.35 nM	7.89 ± 0.11%	17.93	2990 ± 220 nM	2840 ± 140 nM	3920 ± 10 nM	effective in inducing ERα degradation	15.2 nM	0.44 ± 0.02%	–	–	–	–	–	–	–	–	–
CCN(c1ccc(OC)cc1)S(=O)(=O)C1CC2OC1C(c1ccc(O)cc1)=C2c1ccc(NC(=O)C=C(C)C)cc1 (centres unmarked) [Compound 29j, N-(4-(5-(N-Ethyl-N-(4-methoxyphenyl)sulfamoyl)-3-(4-hydroxyphenyl)-7-oxabicyclo[2.2.1]hept-2-en-2-yl)phenyl)-3-methylbut-2-enamide]	290 ± 30 nM	0.63 nM	4.36 ± 0.33%	8.55	12700 ± 530 nM	8250 ± 450 nM	7920 ± 190 nM	effective in inducing ERα degradation	13.1 nM	0.51 ± 0.09%	–	–	–	–	–	–	–	–	–
Nc1ccc(C2=C(c3ccc(O)cc3)C3OC2CC3S(=O)(=O)N(CC(F)(F)F)c2ccc(O)cc2)cc1 (centres unmarked) [Compound 29l, 5-(4-Aminophenyl)-N,6-bis(4-hydroxyphenyl)-N-(2,2,2-trifluoroethyl)-7-oxabicyclo[2.2.1]hept-5-ene-2-sulfonamide]	3170 ± 330 nM	1.14 nM	2.43 ± 0.27%	1.03	> 31000 nM	> 31000 nM	8110 ± 370 nM	–	2.84 nM	2.35 ± 0.33%	–	–	–	–	–	–	–	–	–
CC/C(=C(\c1ccccc1)c1ccc(OCCN(C)C)cc1)c1ccccc1 [tamoxifen, reference compound]	–	–	–	–	–	–	–	–	–	–	–	–	–	–	–	–	–	–	87%

Reference: publication PMC10692362 (Acta Pharmaceutica Sinica. B, 2023)
